Screening data deposited in PubChem by The Scripps Research Institute Molecular Screening Center.
OX1R antag-1 – blocks the human orexin 1 receptor; O43613; CHO/OX1R cells, Fluo-8 calcium fluorescence, orexin A; inhibition, % at 5 µM; hit rate 0.43% among 330,000;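 active = inhibition above its plate's threshold, mean inhibition of all tested compounds on the plate plus 3 SD, cut at about 37% in these data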;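 also: 0% = orexin A challenge wells and 100% = SB-334867-A antagonist wells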
Target sequence (O43613 whole entry, looked up): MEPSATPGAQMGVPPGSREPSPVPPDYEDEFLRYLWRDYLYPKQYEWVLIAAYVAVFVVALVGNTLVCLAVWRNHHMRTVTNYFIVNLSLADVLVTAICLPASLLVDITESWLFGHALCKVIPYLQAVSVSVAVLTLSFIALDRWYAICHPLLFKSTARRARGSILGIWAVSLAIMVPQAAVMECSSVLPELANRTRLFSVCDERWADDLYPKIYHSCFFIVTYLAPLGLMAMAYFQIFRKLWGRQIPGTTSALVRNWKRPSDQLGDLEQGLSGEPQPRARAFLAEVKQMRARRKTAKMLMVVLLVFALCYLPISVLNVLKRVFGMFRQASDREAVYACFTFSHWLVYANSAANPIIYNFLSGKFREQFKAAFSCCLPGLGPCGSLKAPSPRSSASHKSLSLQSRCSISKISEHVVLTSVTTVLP
TRPN1 ag – agonists of zebrafish TRPN1 channel; activation, % at 3 µM; hit rate 0.18% among 220,000; HEK293 zebrafish TRPN1-YFP, Fluo-8 calcium fluorescence; 100% = response to 87 µM carbachol;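 active = activation above its plate's cutoff, the mean activation of test wells on that plate plus 3 SD, cut at about 19% in these data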;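 also: 0% = DMSO alone and 100% = 87 µM carbachol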
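Material: zebrafish TRPN1-YFP in HEK293 cells; Doses: single test compound dose, 3 µM nominal, 0.3% DMSO; Timing: dye loading 1 h at 37 °C, then 30 min room temperature; Technique: intracellular calcium fluorescence with Fluo-8; Benchmarks: high carbachol 87 µM, low DMSO alone.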
OX1R antag-2 – OX1R (human) antagonism. O43613. OX1R-expressing cells, FRET antagonist read-out. inhibition, % at 6.6 µM. hit rate 1.8% among 330,000; in the data active = inhibition mostly above about 38%, no sharp cut-off; inactive = mostly below about 40%;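 also: 0% = agonist challenge alone and 100% = reference antagonist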
CHO parental Ca – counter-screen for OX1R antagonists: effect in parental CHO cells; parental CHO-K1, ATP-induced calcium, Fluo-8 fluorescence; inhibition, % at 5.6 µM; hit rate 0.63% among 330,000; AID 463079;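 active = inhibition above that plate's mean sample inhibition plus 3 SD, cut at about 26% in these data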;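 also: 0% = ATP-challenged DMSO wells and 100% = DMSO wells without ATP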
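material = parental CHO cells | also added = ATP as calcium-mobilizing challenge | dosing = single point at 5.6 µM | detection = intracellular calcium via Fluo-8 no-wash fluorescent dye | read-out = % inhibition | benchmarks = low control ATP plus DMSO, high control DMSO only | repeats = one well per compound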
TRPML3 agonist – human mucolipin-3 channel agonism; hit rate 0.29% among 220,000; activation, % at 3 µM; AID 1448; HEK293 TRPML3-YFP, Fluo-8 calcium fluorescence; 100% = the carbachol control signal; Q8TDD5;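 active = activation above its plate's cutoff, the mean activation of the plate's test wells plus 3 SD, cut at about 12% in these data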;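 also: 0% = DMSO only wells and 100% = carbachol wells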
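Test system – HEK293 line with stable expression of human TRPML3-YFP channel · Control set – carbachol 87 µM final as high control (100%), DMSO as low control (0%) · Signal – Fluo-8 calcium dye fluorescence, ex 470-495, em 515-575 nm · Incubation – 1-h 37 °C dye load, 5-s basal, 120-s post-compound reads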
OX1R HTRF confirm – confirmation of human orexin 1 receptor antagonists, HTRF format; shares compounds with OX1R antag-2; OX1R-expressing cells, HTRF antagonist assay; inhibition, % at 6.6 µM; hit rate 49% among 1,800; AID 492964; in the data active = inhibition above about 55%;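 also: CHO cells expressing OX1R stimulated with orexin A at about EC80; 0% = agonist challenge alone and 100% = reference antagonist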
CHO-K1 HTRF – signal in parental CHO-K1 cells, OX1R antagonist counter-screen | shares compounds with OX1R antag-2 | HTRF counterscreen | inhibition, % at 6.6 µM | hit rate 48% among 1,800 | AID 493232; in the data active = inhibition above about 17%;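 also: 0% = agonist challenge with vehicle and 100% = vehicle alone without agonist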
* marks the source's active call; other numbers are inactive results; / = not tested or not shown; + = active, no number. This is a sample that favours compounds with a hit; in the whole collection about 2.5% have one here.

SMILES	OX1R antag-1	TRPN1 ag	OX1R antag-2	CHO parental Ca	TRPML3 agonist	OX1R HTRF confirm	CHO-K1 HTRF
COc1ccc(/C=C/C(=O)NC(=S)N2C[C@H]3C[C@H](C2)c2cccc(=O)n2C3)cc1OC	-13	/	25	6	/	/	/
O=c1[nH]c(=S)[nH]c(O)c1N=Nc1cccc(S(=O)(=O)N2CCOCC2)c1	-13	1	97*	-4	1	60*	66*
CC1CCN(C(=O)c2ccc(N3CC4CC(C3)c3cccc(=O)n3C4)c([N+](=O)[O-])c2)CC1 (stereo not drawn)	-27	-1	26	-19	0	/	/
O=c1[nH]c(=S)[nH]c(O)c1N=Nc1ccc(S(=O)(=O)N2CCOCC2)cc1	-13	0	140*	8	1	49	65*
CN1C(=O)C(=Cc2ccc(N3CCCCCC3)o2)C(=O)N(C)C1=S	7	11	7	5	6	/	/
CN1C(C(=O)N2CCC3(CC2)OCCO3)=CC(c2ccc(F)cc2)=NS1(=O)=O	-12	/	10	-12	/	/	/
NS(=O)(=O)c1ccc(N=Nc2c(O)[nH]c(=S)[nH]c2=O)cc1	1	3	77*	-3	0	67*	79*
COc1ccc(N=Nc2c(O)[nH]c(=S)[nH]c2=O)cc1	2	0	+	-8	1	63*	100*
COc1ccc2c(c1OC)C(=O)OC2c1c(O)n(C2CCCCC2)c(=O)[nH]c1=O (stereo not drawn)	-12	-1	11	-15	1	/	/
OCC[n+]1c2ccccc2nc2ccc(N3CCOCC3)cc21	-3	-2	113*	0	0	40	76*
O=C(O)c1ccccc1N=Nc1c(O)[nH]c(=O)[nH]c1=O	3	1	111*	-9	1	39	76*
Cn1c(O)c(N=Nc2cccc(S(=O)(=O)N3CCOCC3)c2)c(=O)n(C)c1=O	0	0	52	-5	2	/	/
O=c1[nH]c(O)c(N=Nc2cc(C(F)(F)F)ccc2Cl)c(=O)[nH]1	-22	-4	35	-10	-1	/	/
C/C(=N\N1CCCCCC1)c1c(O)n(C)c(=O)n(C)c1=O	-7	2	18	0	0	/	/
Nc1ccc2nonc2c1[N+](=O)[O-]	-5	5	83*	2	5	48	91*
O=c1[nH]c(O)c(N=Nc2cccc(S(=O)(=O)N3CCOCC3)c2)c(=O)[nH]1	-5	0	88*	0	1	55*	79*
COC(=O)C1=C(c2cccc(C#N)c2)C[C@@H]2CC[C@H]1N2C(=O)N1CCCC1	-17	/	7	-5	/	/	/
O=c1[nH]c(=S)[nH]c(O)c1N=Nc1ccc2c(c1)OCCO2	-9	-2	146*	-3	0	62*	66*
CCc1ccc(-n2c(O)c(C(C)=O)c(=O)[nH]c2=O)cc1 (tested in a mixture with another compound)	-14	-1	13	-13	0	/	/
O=C(NC1CN2CCC1CC2)c1ccc(-c2ccc([N+](=O)[O-])cc2)o1 (stereo not drawn)	0	0	84*	-3	0	41	56*
Cc1ccccc1C(O)(Cc1ccccc1)C1CN2CCC1CC2 (stereo not drawn)	-16	0	17	-9	1	/	/
CN1C(=O)C(=Cc2ccc(N3CCOCC3)o2)C(=O)N(C)C1=O	-8	18	123*	-1	2	65*	90*
CC1CCCC(C)N1/N=C/c1c[nH]c2ccc(Br)cc12 (stereo not drawn)	-12	1	18	-4	0	/	/
